According to paper PMC7490525 (Biochemistry and Biophysics Reports, 2020):
Read-outs that look alike come from different tables or passages of the source. Marks after values point to notes of the source that are not given here.

How the values were obtained:
[1] = system: organic anion transporting polypeptides (OATPs); conditions: Caco-2 cells; cited from earlier work
Caco-2 cells [2] = conditions: cited from earlier work
[3] = system: organic anion transporting polypeptides (OATPs); test: Effect of coincubated or pretreated compounds on BSP uptake by Caco-2 cells; type: cell-based, human; conditions: 37 °C, 5 min; for Decrease of BSP uptake on coincubation: 5 μM BSP with 100 μM compound, Caco-2 cells; for Ki: read-out: Inhibition constant (Ki) for BSP uptake, Dixon plot, competitive, 2, 5 or 10 μM BSP, PFCA 25, 50 or 100 μM, pH 6.0
Caco-2 cells [4] = type: in vitro ADME, human; conditions: 1 μM PFCA, pH 6.0, 37 °C, 5 min
Caco-2 cells [5] = test: Uptake of BSP from the apical membrane of Caco-2 cells; type: in vitro ADME, human
Procedure, shortened: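 Confluent Caco-2 cells (passage 54–70, 2 weeks on collagen) preincubated 20 min, then exposed to BSP in Hanks' buffer with glucose plus MES or HEPES. Conditions: 5 μM for 5 min at 37 °C pH 6.0 (control); pH 5.0/7.4/8.5; 4 °C; or Na+-free (KCl or choline chloride). Time course ran to 60 min; varied concentrations were fitted to carrier-mediated plus diffusion terms. Cell extracts normalised to protein; n=3–8.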

Caco-2 cells [6] = conditions: cited from earlier work; remark: listed apart in the source
[7] = coincubation of 5 μM BSP with 100 μM compound
[8] = 5 μM BSP, 37 °C, pH 6.0, up to 60 min
[9] = Caco-2 cells, 37 °C, pH 6.0, 5 min, BSP 0.5–100 μM

C[C@]12CC[C@@H]3c4ccc(OS(=O)(=O)O)cc4CC[C@H]3[C@@H]1CCC2=O [estrone-3-sulfate]
Decrease of BSP uptake on coincubation [1]: 39%
Km (Caco-2 cells [2]; read-out: Km of estrone-3-sulfate, ref Gram et al. [27]): 23 µM
Km (Caco-2 cells [2]; read-out: Km of estrone-3-sulfate, ref Kis et al. [26]): 6 µM
Km (Caco-2 cells [2]; read-out: Km of estrone-3-sulfate, ref Sai et al. [4]): 1.8 µM

O=C(O)C(F)(F)C(F)(F)C(F)(F)C(F)(F)C(F)(F)C(F)(F)F [PFHpA, perfluoroheptanoic acid]
Decrease of BSP uptake on coincubation [3]: 27–55%

O=C(O)C(F)(F)C(F)(F)C(F)(F)C(F)(F)C(F)(F)C(F)(F)C(F)(F)C(F)(F)C(F)(F)C(F)(F)F [PFUnDA, perfluoroundecanoic acid]
Decrease of BSP uptake on coincubation [3]: 27–55%

CO[C@H]1/C=C/O[C@@]2(C)Oc3c(C)c(O)c4c(O)c(cc(O)c4c3C2=O)NC(=O)/C(C)=C\C=C\[C@H](C)[C@H](O)[C@@H](C)[C@@H](O)[C@@H](C)[C@H](OC(C)=O)[C@@H]1C [rifamycin SV]
Decrease of BSP uptake on coincubation [1]: 40%

O=C(O)C(F)(F)C(F)(F)C(F)(F)C(F)(F)C(F)(F)C(F)(F)C(F)(F)C(F)(F)F [PFNA, perfluorononanoic acid]
Uptake of PFCA by Caco-2 cells (rank among C6–C12) (Caco-2 cells [4]): the highest
Decrease of BSP uptake on coincubation [3]: 27–55%
Ki [3]: 35.3 ± 0.1 µM

O=C(O)C(F)(F)C(F)(F)C(F)(F)C(F)(F)C(F)(F)F [PFHxA, Perfluorohexanoic acid]
Uptake of PFCA by Caco-2 cells (rank among C6–C12) (Caco-2 cells [4]): the lowest

O=S(=O)(O)C(F)(F)C(F)(F)C(F)(F)C(F)(F)C(F)(F)C(F)(F)C(F)(F)C(F)(F)F [PFOS, perfluorooctane sulfonate]
Decrease of BSP uptake on coincubation [3]: 54%
Relative uptake rate of BSP (% of control) [3, 7]: 46.1 ± 4.5 ^d % of control

COc1ccc(Cl)cc1C(=O)NCCc1ccc(S(=O)(=O)NC(=O)NC2CCCCC2)cc1 [Glibenclamide, glibenclamide]
Decrease of BSP uptake on coincubation [3]: 48%
Relative uptake rate of BSP (% of control) [3, 7]: 52.2 ± 3.5 ^d % of control

O=C(O)C(F)(F)C(F)(F)C(F)(F)C(F)(F)C(F)(F)C(F)(F)C(F)(F)C(F)(F)C(F)(F)F [PFDA, perfluorodecanoic acid]
Decrease of BSP uptake on coincubation [3]: 27–55%
Ki [3]: 43.2 ± 0.3 µM

O=[N+]([O-])c1ccc(O)c([N+](=O)[O-])c1 [DNP, 2,4-dinitrophenol]
Relative uptake rate of BSP (% of control) ([3]; cells treated with 1 mM DNP for 20 min, then 5 μM BSP): 105.9 ± 10.0 % of control

O=C1OC(c2ccc(O)c(S(=O)(=O)O)c2)(c2ccc(O)c(S(=O)(=O)O)c2)c2c(Br)c(Br)c(Br)c(Br)c21 [BSP, sulfobromophthalein]
Relative uptake rate (% of control) (Caco-2 cells [5]; 5 μM BSP, 4 °C and pH 6.0, 5 min, control 37 °C and pH 6.0): 49.9 ± 3.1 ^d % of control
Relative uptake rate (% of control) (Caco-2 cells [5]; 5 μM BSP, 37 °C and pH 5.0, 5 min, control 37 °C and pH 6.0): 101.7 ± 5.1 % of control
Relative uptake rate (% of control) (Caco-2 cells [5]; 5 μM BSP, 37 °C and pH 7.4, 5 min, control 37 °C and pH 6.0): 105.2 ± 5.3 % of control
Relative uptake rate (% of control) (Caco-2 cells [5]; 5 μM BSP, 37 °C and pH 8.5, 5 min, control 37 °C and pH 6.0): 101.6 ± 1.3 % of control
Relative uptake rate (% of control) (Caco-2 cells [5]; 5 μM BSP, 37 °C, 5 min, Na+-free medium (NaCl replaced with KCl)): 95.0 ± 7.4 % of control
Relative uptake rate (% of control) (Caco-2 cells [5]; 5 μM BSP, 37 °C, 5 min, Na+-free medium (NaCl replaced with choline chloride)): 81.0 ± 4.0 % of control
Time at which BSP uptake plateaued (Caco-2 cells [5]; [8]): about 15 min
Time until which BSP uptake increased linearly (Caco-2 cells [5]; [8]): 10 min
Reduction of BSP uptake at low temperature (Caco-2 cells [5]; 4 °C, pH 6.0, versus 37 °C): 50%
Contribution of carrier-mediated uptake to BSP uptake (Caco-2 cells [5]; Caco-2 cells): approximately 70%
Contribution of uptake via simple diffusion to BSP uptake (Caco-2 cells [5]; Caco-2 cells): ~30%
Vmax of BSP uptake (Caco-2 cells [5]; [9]): 1.15 ± 0.07 nmol (mg protein)^−1 (5 min)^−1
kd (coefficient of passive diffusion) of BSP uptake (Caco-2 cells [5]; [9]): 38.2 ± 0.53 μL (mg protein)^−1 (5 min)^−1
Km (Caco-2 cells [5]; read-out: Km of BSP uptake, Caco-2 cells, 37 °C, pH 6.0, 5 min, BSP 0.5–100 μM): 13.9 ± 1.3 µM

[N-]=[N+]=[N-].[Na+] [NaN3, sodium azide]
Relative uptake rate of BSP (% of control) ([3]; cells treated with 10 mM NaN3 for 20 min, then 5 μM BSP): 106.4 ± 6.8 % of control

O=C(O)C(F)(F)C(F)(F)C(F)(F)C(F)(F)C(F)(F)C(F)(F)C(F)(F)F [PFOA, Perfluorooctanoic acid]
Vmax of PFOA uptake (Caco-2 cells [6]; PFOA 1–500 μM): 457 pmol/mg protein/min
Km (Caco-2 cells [6]; read-out: Km of PFOA uptake, PFOA 1–500 μM): 8.3 µM
Uptake of PFCA by Caco-2 cells (rank among C6–C12) (Caco-2 cells [4]): third highest
Decrease of BSP uptake on coincubation [3]: 27–55%
Ki [3]: 62.2 ± 1.3 µM
